# Laboratory results as given in ChEMBL document CHEMBL4699485, “Discovery and Development of SPR519 as a Potent, Selective, and Orally Bioavailable Inhibitor of PI3Kα and mTOR Kinases for the Treatment of Solid Tumors” (J Med Chem, 2020).
# Active and inactive are the calls of the source. No cut-off for these calls is given here.
# Columns and labels:
# A2780 = assay: Antiproliferative activity against human A2780 cells after 48 hrs by MTT assay; assay type: functional, cell-based; details: A2780, 48 h
# Procedure, shortened: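 A2780 cells grown in DMEM with 10% FBS, L-glutamine and antibiotics, seeded at 10000 cells/well and allowed to adhere overnight. Treated 48 h across 20 µM–0.001 µM. MTT (5 mg/mL in PBS) added for 4 h, formazan dissolved in DMSO, absorbance read at 550 nm. % inhibition fit to a four-parameter log inhibitor vs response curve.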
# [1] = AUC in Swiss mouse at 3 mg/kg, po via gavage by LC-MS/MS analysis; assay type: ADME, organism-based; set-up: dose 3 mg/kg; details: in vivo
# Procedure, shortened: (§1)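 Female Swiss mice (n=3/group), fasted overnight, given single oral gavage dose in 0.5% CMC/0.5% Tween 80 (10 mL/kg) at 1, 3 or 10 mg/kg. Serial blood sampling at 0.16–8 h into heparinized tubes. Plasma extracted with acetonitrile containing verapamil internal standard and quantified by LC-MS/MS. Cmax, Tmax, AUC and t1/2 derived from the concentration–time profile.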
# SK-OV-3 = assay: Antiproliferative activity against human SK-OV-3 cells after 48 hrs by MTT assay; assay type: functional, cell-based; details: SK-OV-3, 48 h
# Procedure, shortened: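 SK-OV-3 cells grown in McCoy's 5a with 10% FBS, 100 U/mL penicillin and 100 µg/mL streptomycin at 37 °C, 5% CO2, seeded at 10000 cells/well. Treated 48 h across 20 µM–0.001 µM. MTT (5 mg/mL in PBS) added for 4 h, DMSO solubilization, absorbance read at 550 nm. Four-parameter curve fit of % inhibition.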
# PC-3 = assay: Antiproliferative activity against human PC-3 cells after 48 hrs by MTT assay; assay type: functional, cell-based; details: PC-3, 48 h
# Procedure, shortened: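 PC3 cells grown in RPMI 1640 with 10% FBS and 1% penicillin/streptomycin at 37 °C, 5% CO2, seeded at 10000 cells/well. Treated 48 h across 20 µM–0.001 µM. MTT (5 mg/mL in PBS) added for 4 h, then DMSO solubilization and absorbance at 550 nm. Four-parameter nonlinear fit of % inhibition.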
# [2] = Metabolic stability in human liver microsomes assessed as parent compound remaining at 10 uM remaining after 120 mins in presence of NADPH by HPLC analysis; assay type: ADME, Microsome; details: read-out: Stabilty
# Procedure, shortened: (§2)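 Compound at 10 µM was incubated with 0.5 mg/mL liver microsomes and 1 mM NADPH (final). Samples were taken at 0, 15, 30, 60 and 120 min and stopped with acetonitrile, then centrifuged and the supernatant analysed by HPLC. Percent parent remaining was set relative to the 0 min peak area (100%).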
# [3] = target: Serine/threonine-protein kinase mTOR (Homo sapiens, UniProt P42345); assay: Inhibition of recombinant human GST-tagged mTOR catalytic domain (1360 to 2549 residues) expressed in baculovirus expression system using GFP-4E-BP1 as substrate preincubated for 15 mins followed by substrate addition and measured after 60 mins by TR-FRET assay
# Procedure, shortened: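 Recombinant mTOR (FRAP1) was preincubated 15 min with serially diluted compound (10 µM–0.0005 µM, DMSO) in kinase buffer, 10 µL reaction. GFP-4E-BP1 (400 nM final) and ATP (8 µM final) were added and the reaction ran 1 h at RT. Quench buffer with Tb-anti-p4E-BP1 (pThr46) was added for 1 h at RT. TR-FRET 520/486 nm ratio was fitted by four-parameter sigmoidal regression.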
# [4] = Metabolic stability in mouse liver microsomes assessed as parent compound remaining at 10 uM remaining after 120 mins in presence of NADPH by HPLC analysis; assay type: ADME, Microsome; details: read-out: Stabilty; procedure, shortened: as §2
# [5] = Metabolic stability in dog liver microsomes assessed as parent compound remaining at 10 uM remaining after 120 mins in presence of NADPH by HPLC analysis; assay type: ADME, Canis lupus familiaris, Microsome; details: read-out: Stabilty; procedure, shortened: as §2
# [6] = target: PI3-kinase p110-alpha/p85-alpha (Homo sapiens, UniProt P42336); assay: Inhibition of recombinant human full-length N-terminal His-tagged p110 alpha/p85 alpha expressed in baculovirus expression system using PIP2 as substrate preincubated for 15 mins followed by substrate addition and measured after 60 mins by ADP HiLyte 647 tracer bound ADP2 antibody-Tb conjugate based HTRF assay
# Procedure, shortened: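 PI3Kα at 150 ng/mL (diluted stock) in 50 mM HEPES pH 7.4, 3 mM MgCl2, 2 mM DTT, 0.05% CHAPS, 50 mM NaCl, 1 mM EGTA. Compound tested over 10–0.001 µM. Final reaction held 50 µM PIP2 and 1 µM ATP. Detection mix added for 1 h, then 665/615 nm ratio read. % inhibition versus concentration fitted by four-parameter nonlinear regression to give IC50.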
# [7] = Elimination half life in Swiss mouse at 3 mg/kg, po via gavage by LC-MS/MS analysis; assay type: ADME, organism-based; details: in vivo, read-out: beta t1/2 (converted); procedure, shortened: as §1
# Cytochrome P450 2C19 = Cytochrome P450 2C19 (Homo sapiens, UniProt P33261); assay: Inhibition of CYP2C19 in human liver microsomes using isoform-specific probe substrates preincubated for 5 mins followed by NADPH addition by LC-MS/MS analysis; assay type: ADME
# Procedure, shortened: (§3)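 Human liver microsomes premixed with buffer and a CYP-specific FDA-recommended probe substrate, then spiked with inhibitor, in duplicate. After 5 min preincubation at 37 °C, reaction started with NADPH and run at 37 °C for a set time, then quenched. Metabolite formation quantified by HPLC/LC-MS/MS to derive the concentration giving 50% inhibition.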
# [8] = Tmax in Swiss mouse at 3 mg/kg, po via gavage by LC-MS/MS analysis; assay type: ADME, organism-based; details: in vivo
# Procedure, shortened: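 Female Swiss mice (n=3/group) were fasted overnight, then gavaged with compound in 0.5% CMC/0.5% Tween 80 at 10 mL/kg. Serial blood samples at 0.16, 0.5, 1, 2, 4, 6 and 8 h were taken into heparinized tubes and spun to plasma. Plasma was extracted with acetonitrile containing verapamil (400 ng/mL) and quantified by LC-MS/MS against plasma calibration curves. Tmax was derived from the concentration–time profile.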
# Cytochrome P450 2D6 = Cytochrome P450 2D6 (Homo sapiens, UniProt P10635); assay: Inhibition of CYP2D6 in human liver microsomes using isoform-specific probe substrates preincubated for 5 mins followed by NADPH addition by LC-MS/MS analysis; assay type: ADME; procedure, shortened: as §3
# [9] = Cmax in Swiss mouse at 3 mg/kg, po via gavage by LC-MS/MS analysis; assay type: ADME, organism-based; set-up: route oral, dose 3 mg/kg; details: in vivo; procedure, shortened: as §1
# [10] = target: T1, Voltage-gated inwardly rectifying potassium channel KCNH2 (Homo sapiens, UniProt Q12809); assay: Inhibition of human ERG by patch-clamp assay
# [11] = target: T1, Voltage-gated inwardly rectifying potassium channel KCNH2; assay: Inhibition of human ERG channel trafficking expressed in mammalian expression system at 1 to 30 uM by HERG-Lite assay; details: dose 1-30 µM
# Procedure, shortened: (§4)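 HERG-lite assay scoring both channel blocking and trafficking inhibition, with test compound at 1, 10 and 30 µM. Geldanamycin (1 µM) served as the trafficking-inhibition reference and astemizole as the standard hERG binder.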
# Homo sapiens = species on record: Homo sapiens; assay: Channel blockade of human ERG G601S mutant expressed in mammalian expression system assessed as effect on surface expression of channel at 1 to 30 uM by HERG-Lite assay; details: dose microM 1-30; procedure, shortened: as §4
# Cytochrome P450 3A4 = Cytochrome P450 3A4 (Homo sapiens, UniProt P08684); assay: Inhibition of CYP3A4 in human liver microsomes using isoform-specific probe substrates preincubated for 5 mins followed by NADPH addition by LC-MS/MS analysis; assay type: ADME; procedure, shortened: as §3
# [12] = Drug uptake in Swiss mouse plasma at 10 mg/kg, po via gavage by LC-MS/MS analysis; assay type: ADME, organism-based; details: in vivo; procedure, shortened: as §1
# Chain of PI3-kinase p110-alpha/p85-alpha (P27986 whole entry): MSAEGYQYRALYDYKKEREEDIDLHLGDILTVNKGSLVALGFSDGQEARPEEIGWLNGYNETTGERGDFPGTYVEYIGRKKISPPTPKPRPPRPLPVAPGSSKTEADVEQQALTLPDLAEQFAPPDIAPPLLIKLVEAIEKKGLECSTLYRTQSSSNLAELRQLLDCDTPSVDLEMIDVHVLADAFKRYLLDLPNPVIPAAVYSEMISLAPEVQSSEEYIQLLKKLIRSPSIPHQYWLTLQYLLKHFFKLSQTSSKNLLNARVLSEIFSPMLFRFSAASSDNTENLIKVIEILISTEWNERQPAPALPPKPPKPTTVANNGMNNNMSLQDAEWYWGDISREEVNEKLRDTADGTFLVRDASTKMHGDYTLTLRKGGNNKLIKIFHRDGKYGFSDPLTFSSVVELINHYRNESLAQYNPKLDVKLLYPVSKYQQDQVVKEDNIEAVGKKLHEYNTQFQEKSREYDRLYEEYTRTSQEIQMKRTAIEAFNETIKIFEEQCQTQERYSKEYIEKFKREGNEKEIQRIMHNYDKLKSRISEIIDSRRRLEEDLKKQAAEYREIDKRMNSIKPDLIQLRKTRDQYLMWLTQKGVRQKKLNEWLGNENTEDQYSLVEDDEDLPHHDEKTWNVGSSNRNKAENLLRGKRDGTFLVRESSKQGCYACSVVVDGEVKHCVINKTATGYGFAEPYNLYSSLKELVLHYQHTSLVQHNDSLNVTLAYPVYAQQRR
# Chain of PI3-kinase p110-alpha/p85-alpha (P42336 whole entry): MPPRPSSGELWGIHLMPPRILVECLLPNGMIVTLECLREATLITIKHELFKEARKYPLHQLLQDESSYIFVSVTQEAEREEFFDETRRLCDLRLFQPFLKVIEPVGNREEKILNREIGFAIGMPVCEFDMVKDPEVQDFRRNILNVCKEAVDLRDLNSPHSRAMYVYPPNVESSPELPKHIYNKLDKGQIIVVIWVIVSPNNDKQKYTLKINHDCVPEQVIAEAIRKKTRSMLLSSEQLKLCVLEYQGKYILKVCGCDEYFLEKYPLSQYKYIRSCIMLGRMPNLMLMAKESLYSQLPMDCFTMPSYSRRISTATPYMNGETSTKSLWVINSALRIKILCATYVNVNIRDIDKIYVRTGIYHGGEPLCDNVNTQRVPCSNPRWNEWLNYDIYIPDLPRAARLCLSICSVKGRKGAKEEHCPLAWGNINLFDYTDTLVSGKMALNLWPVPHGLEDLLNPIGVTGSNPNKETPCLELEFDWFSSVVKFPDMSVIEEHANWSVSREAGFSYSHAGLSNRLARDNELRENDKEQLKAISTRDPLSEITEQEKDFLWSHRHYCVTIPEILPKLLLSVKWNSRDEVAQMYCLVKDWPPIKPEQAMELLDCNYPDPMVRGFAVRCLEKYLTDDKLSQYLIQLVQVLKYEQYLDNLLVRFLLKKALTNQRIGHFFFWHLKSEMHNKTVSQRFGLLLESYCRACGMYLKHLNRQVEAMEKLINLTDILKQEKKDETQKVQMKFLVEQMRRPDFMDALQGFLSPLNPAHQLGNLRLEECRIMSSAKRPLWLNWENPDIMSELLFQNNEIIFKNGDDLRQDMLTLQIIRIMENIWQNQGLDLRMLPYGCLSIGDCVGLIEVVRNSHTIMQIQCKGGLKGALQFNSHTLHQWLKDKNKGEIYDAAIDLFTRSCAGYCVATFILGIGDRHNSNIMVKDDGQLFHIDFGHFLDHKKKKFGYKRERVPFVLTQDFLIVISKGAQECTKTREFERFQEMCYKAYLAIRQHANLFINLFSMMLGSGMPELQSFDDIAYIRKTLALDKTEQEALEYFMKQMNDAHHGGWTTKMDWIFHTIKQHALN
# T1 sequence (Q12809 whole entry): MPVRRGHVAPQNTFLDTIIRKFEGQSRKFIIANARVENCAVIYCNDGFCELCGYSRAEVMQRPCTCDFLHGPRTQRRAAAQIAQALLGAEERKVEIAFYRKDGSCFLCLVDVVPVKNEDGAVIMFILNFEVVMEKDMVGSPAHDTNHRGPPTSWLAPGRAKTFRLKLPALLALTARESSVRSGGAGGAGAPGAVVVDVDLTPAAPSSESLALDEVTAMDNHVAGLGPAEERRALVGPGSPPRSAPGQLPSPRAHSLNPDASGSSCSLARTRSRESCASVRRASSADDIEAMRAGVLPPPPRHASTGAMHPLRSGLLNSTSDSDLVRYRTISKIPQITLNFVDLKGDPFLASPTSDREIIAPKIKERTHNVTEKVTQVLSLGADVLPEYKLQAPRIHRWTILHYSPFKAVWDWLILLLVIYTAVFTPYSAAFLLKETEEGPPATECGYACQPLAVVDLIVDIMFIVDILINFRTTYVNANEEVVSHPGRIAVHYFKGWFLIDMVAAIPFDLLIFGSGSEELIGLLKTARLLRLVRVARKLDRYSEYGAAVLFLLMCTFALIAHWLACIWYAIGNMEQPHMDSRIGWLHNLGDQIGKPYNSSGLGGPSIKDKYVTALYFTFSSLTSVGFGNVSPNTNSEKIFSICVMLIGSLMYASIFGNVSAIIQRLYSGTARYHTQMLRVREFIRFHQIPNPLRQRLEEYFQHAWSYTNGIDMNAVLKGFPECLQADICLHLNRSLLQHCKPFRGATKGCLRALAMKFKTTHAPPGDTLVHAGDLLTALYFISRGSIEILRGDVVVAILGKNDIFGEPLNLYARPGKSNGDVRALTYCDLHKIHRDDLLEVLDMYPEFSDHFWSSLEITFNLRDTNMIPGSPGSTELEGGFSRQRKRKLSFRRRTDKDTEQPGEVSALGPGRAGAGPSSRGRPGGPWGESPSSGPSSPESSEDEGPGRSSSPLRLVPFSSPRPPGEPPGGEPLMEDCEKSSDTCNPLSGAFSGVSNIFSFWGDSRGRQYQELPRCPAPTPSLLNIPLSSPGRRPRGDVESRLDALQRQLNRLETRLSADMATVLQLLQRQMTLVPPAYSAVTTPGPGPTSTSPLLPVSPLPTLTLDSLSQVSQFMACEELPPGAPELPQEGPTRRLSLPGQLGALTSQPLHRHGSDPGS
# Chain of Cytochrome P450 3A4 (P08684 whole entry, canonical isoform): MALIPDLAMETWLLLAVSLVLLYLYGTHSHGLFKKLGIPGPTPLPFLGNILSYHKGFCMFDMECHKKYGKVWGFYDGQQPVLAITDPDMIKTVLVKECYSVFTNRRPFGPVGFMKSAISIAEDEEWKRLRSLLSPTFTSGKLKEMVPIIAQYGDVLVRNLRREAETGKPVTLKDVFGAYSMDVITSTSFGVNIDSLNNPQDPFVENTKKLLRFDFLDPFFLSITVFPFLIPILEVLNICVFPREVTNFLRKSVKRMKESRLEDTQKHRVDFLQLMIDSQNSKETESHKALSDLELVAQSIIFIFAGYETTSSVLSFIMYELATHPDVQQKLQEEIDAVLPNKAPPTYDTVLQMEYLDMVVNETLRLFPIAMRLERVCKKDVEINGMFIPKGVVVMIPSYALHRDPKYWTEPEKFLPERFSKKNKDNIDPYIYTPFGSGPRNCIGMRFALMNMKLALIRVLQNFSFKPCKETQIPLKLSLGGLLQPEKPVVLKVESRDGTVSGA
# Chain of Cytochrome P450 2D6 (P10635 whole entry, canonical isoform): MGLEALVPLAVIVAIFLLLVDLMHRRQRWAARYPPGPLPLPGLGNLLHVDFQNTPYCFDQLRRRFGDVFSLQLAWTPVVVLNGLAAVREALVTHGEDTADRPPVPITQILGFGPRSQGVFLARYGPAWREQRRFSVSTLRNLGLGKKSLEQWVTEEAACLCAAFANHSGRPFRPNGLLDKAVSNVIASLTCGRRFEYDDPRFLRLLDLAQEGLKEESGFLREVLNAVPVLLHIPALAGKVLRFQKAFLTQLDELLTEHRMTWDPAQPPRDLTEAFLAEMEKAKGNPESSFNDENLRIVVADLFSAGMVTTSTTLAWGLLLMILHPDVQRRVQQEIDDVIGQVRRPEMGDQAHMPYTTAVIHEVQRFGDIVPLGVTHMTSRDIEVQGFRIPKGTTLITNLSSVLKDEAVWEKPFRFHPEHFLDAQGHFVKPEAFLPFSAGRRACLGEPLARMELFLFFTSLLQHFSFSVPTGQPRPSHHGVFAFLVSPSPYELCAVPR
# Chain of Cytochrome P450 2C19 (P33261 whole entry, canonical isoform): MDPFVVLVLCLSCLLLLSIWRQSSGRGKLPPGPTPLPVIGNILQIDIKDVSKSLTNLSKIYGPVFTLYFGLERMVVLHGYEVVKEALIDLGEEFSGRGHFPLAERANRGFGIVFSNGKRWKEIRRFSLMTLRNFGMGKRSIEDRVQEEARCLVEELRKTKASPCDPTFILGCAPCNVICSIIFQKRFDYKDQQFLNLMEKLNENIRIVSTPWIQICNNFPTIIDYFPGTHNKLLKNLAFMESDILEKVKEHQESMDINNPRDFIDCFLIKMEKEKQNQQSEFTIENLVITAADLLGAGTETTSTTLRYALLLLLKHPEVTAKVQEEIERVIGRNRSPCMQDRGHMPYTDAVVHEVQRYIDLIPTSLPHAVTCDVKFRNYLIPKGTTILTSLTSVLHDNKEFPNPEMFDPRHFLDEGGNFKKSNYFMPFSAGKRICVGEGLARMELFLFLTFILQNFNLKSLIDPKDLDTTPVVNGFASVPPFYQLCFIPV
compound,measurement,setting,value
CN(C)C(=O)c1ccc(Oc2nc(-c3cccc4[nH]ncc34)nc(N3CCOCC3)n2)cc1,IC50,A2780,520 nM
same,AUC,[1],5.25 µM·h
same,EC50,SK-OV-3,520 nM
same,EC50,PC-3,1970 nM
same,"remaining at 2 h, 10 µM",[2],100%
same,IC50,[3],1350 nM
same,"remaining at 2 h, 10 µM",[4],45%
same,"remaining at 2 h, 10 µM",[5],83%
Cc1cc(-c2nc(Oc3ccc(C(=O)N(C)C)cc3)nc(N3CCOCC3)n2)cnc1N,IC50,A2780,1500 nM
same,IC50,[6],460 nM
CN(C)C(=O)c1ccc(Oc2nc(-c3ccnc4[nH]ccc34)nc(N3CCOCC3)n2)cc1,half-life,[7],2.8 h
same,IC50,Cytochrome P450 2C19,> 10000 nM
same,IC50,A2780,370 nM
same,AUC,[1],16.8 µM·h
same,Tmax,[8],1 h
same,IC50,Cytochrome P450 2D6,> 10000 nM
same,IC50,[6],80 nM
same,EC50,SK-OV-3,370 nM
same,EC50,PC-3,300 nM
same,"remaining at 2 h, 10 µM",[2],92%
same,Cmax,[9],3080 nM
same,IC50,[10],> 10000 nM
same,inhibition (INH),[11],Not Active
same,IC50,[3],220 nM
same,Activity,Homo sapiens,Active
same,IC50,Cytochrome P450 3A4,> 10000 nM
same,"remaining at 2 h, 10 µM",[4],68%
same,"remaining at 2 h, 10 µM",[5],77%
CN(C)C(=O)c1ccc(Oc2nc(-c3cccc4[nH]ccc34)nc(N3CCOCC3)n2)cc1,IC50,A2780,900 nM
same,IC50,[6],560 nM
CN(C)C(=O)c1ccc(Oc2nc(-c3cccc4[nH]nnc34)nc(N3CCOCC3)n2)cc1,IC50,A2780,> 10000 nM
same,IC50,[6],> 10000 nM
CN(C)C(=O)c1ccc(Oc2nc(-c3cnc(N)[nH]3)nc(N3CCOCC3)n2)cc1,IC50,A2780,2360 nM
same,IC50,[6],900 nM
CN(C)C(=O)c1ccc(Oc2nc(-c3cnc(N)nc3)nc(N3CCOCC3)n2)cc1,IC50,A2780,560 nM
same,IC50,[6],270 nM
same,EC50,SK-OV-3,220 nM
same,EC50,PC-3,800 nM
same,IC50,[3],960 nM
CN(C)C(=O)c1ccc(Oc2nc(-c3cccc(O)c3)nc(N3CCOCC3)n2)cc1,Drug uptake,[12],Not Active
same,IC50,A2780,90 nM
same,IC50,[6],10 nM
Cc1cc(N)ncc1-c1nc(Oc2ccc(C(=O)N(C)C)cc2)nc(N2CCOCC2)n1,IC50,A2780,> 10000 nM
same,IC50,[6],> 10000 nM
Cc1nc(N)ccc1-c1nc(Oc2ccc(C(=O)N(C)C)cc2)nc(N2CCOCC2)n1,IC50,A2780,> 10000 nM
same,IC50,[6],3400 nM
CN(C)C(=O)c1ccc(Oc2nc(-c3ccc(N)nc3)nc(N3CCOCC3)n2)cc1,half-life,[7],2.7 h
same,IC50,Cytochrome P450 2C19,> 10000 nM
same,IC50,A2780,200 nM
same,AUC,[1],10.9 µM·h
same,Tmax,[8],1.4 h
same,IC50,Cytochrome P450 2D6,> 10000 nM
same,IC50,[6],210 nM
same,EC50,SK-OV-3,210 nM
same,EC50,PC-3,280 nM
same,"remaining at 2 h, 10 µM",[2],93%
same,Cmax,[9],2010 nM
same,IC50,[10],> 1000 nM
same,inhibition (INH),[11],Not Active
same,IC50,[3],200 nM
same,Activity,Homo sapiens,Active
same,IC50,Cytochrome P450 3A4,> 10000 nM
same,"remaining at 2 h, 10 µM",[4],102%
same,"remaining at 2 h, 10 µM",[5],93%
Cc1nc(N)sc1-c1nc(Oc2ccc(C(=O)N(C)C)cc2)nc(N2CCOCC2)n1,IC50,A2780,1100 nM
same,IC50,[6],140 nM
